Measurements: ChEMBL document CHEMBL4373647, “Design, synthesis, and antimicrobial evaluation of 1,4-dihydroindeno[1,2-c]pyrazole tethered carbohydrazide hybrids: exploring their in silico ADMET, ergosterol inhibition and ROS inducing potential” (Medchemcomm, 2019)
≈ marks a conversion by molar mass, not a printed value. Calls of active or inactive are those of the source. The rule behind the calls is not given here.

Key:
[1] = tested on: Pseudomonas aeruginosa; assay: Antibacterial activity against Pseudomonas aeruginosa MTCC 2453 assessed as inhibition of bacterial growth incubated for 24 hrs by agar well diffusion method; type: functional; conditions: MTCC 2453, 24 h
Summary of the method: (§1)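 Strains from MTCC; inoculum at 0.5 McFarland spread on Mueller-Hinton agar; 6 mm wells loaded with compound over 125–0.97 µg/mL; ciprofloxacin positive control (same range), DMSO negative control. Plates held 24 h at 37 °C; MIC taken as lowest concentration giving a clear inhibition zone. Triplicate runs, mean MIC reported.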

[2] = tested on: Escherichia coli; assay: Antibacterial activity against Escherichia coli MTCC 739 assessed as inhibition of bacterial growth incubated for 24 hrs by agar well diffusion method; type: functional; conditions: MTCC 739, 24 h; summary of the method: as §1
[3] = tested on: Staphylococcus aureus; assay: Ratio of MBC to MIC against Staphylococcus aureus MLS-16 MTCC 2940; type: functional
[4] = tested on: Candida albicans; assay: Fungicidal activity against Candida albicans MTCC 3018 assessed as fungal killing incubated for 24 hrs; type: functional; conditions: MTCC 3018, 24 h
Summary of the method: (§2)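 Compound at 125–0.97 µg/mL in Mueller Hinton broth in microcentrifuge tubes, each Candida strain added, held 24 h at 37 °C. 10 µL of the treated suspension plated on Mueller Hinton agar and incubated a further 24 h at 37 °C. MFC is the lowest concentration that kills the strain. Duplicates, means reported.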

[5] = tested on: Micrococcus luteus; assay: Bactericidal activity against Micrococcus luteus MTCC 2470 assessed as bacterial killing incubated for 24 hrs; type: functional; conditions: MTCC 2470, 24 h
Summary of the method: (§3)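 Broth tube assay: compound at 0–125 µg/mL in Mueller Hinton broth, overnight culture added to 0.5 McFarland (1.5 × 10^8 cfu/mL), held 24 h at 37 °C. 10 µL from each tube plated on Mueller Hinton agar. MBC is the lowest concentration that kills the strain. Duplicates, means reported.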

[6] = tested on: Candida albicans; assay: Antifungal activity against Candida albicans MTCC 3017 assessed as inhibition of fungal growth incubated for 24 hrs by agar well diffusion method; type: functional; conditions: MTCC 3017, 24 h
Summary of the method: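 Candida strains from MTCC, pre-cultured and spread on Mueller Hinton agar. Wells received compound dissolved in 10% DMSO, 125–0.97 µg/mL; miconazole standard over the same range, DMSO negative control. After 24 h at 37 °C, MIC was read as the lowest concentration giving an inhibition zone. Duplicate experiments, means given.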

[7] = tested on: Pichia kudriavzevii; assay: Fungicidal activity against Candida krusei MTCC 3020 assessed as fungal killing incubated for 24 hrs; type: functional; conditions: MTCC 3020, 24 h; summary of the method: as §2
[8] = tested on: Raoultella planticola; assay: Bactericidal activity against Klebsiella planticola MTCC 530 assessed as bacterial killing incubated for 24 hrs; type: functional; conditions: MTCC 530, 24 h; summary of the method: as §3
[9] = tested on: Candida albicans; assay: Fungicidal activity against Candida albicans MTCC 1637 assessed as fungal killing incubated for 24 hrs; type: functional; conditions: MTCC 1637, 24 h; summary of the method: as §2
[10] = tested on: Pichia kudriavzevii; assay: Ratio of MFC to MIC against Candida krusei MTCC 3020; type: functional
Summary of the method: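 MIC by agar well diffusion: Candida lawns on Mueller-Hinton agar, wells loaded with compound in 10% DMSO (125–0.97 µg/mL), 24 h at 37 °C, lowest concentration giving an inhibition zone. MFC: compound in Mueller-Hinton broth (125–0.97 µg/mL) with yeast, 24 h at 37 °C, 10 µL plated on agar, lowest killing concentration after 24 h. Ratio is MFC/MIC.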

[11] = tested on: Staphylococcus aureus; assay: Ratio of MBC to MIC against Staphylococcus aureus MTCC 96; type: functional
[12] = tested on: Micrococcus luteus; assay: Ratio of MBC to MIC against Micrococcus luteus MTCC 2470; type: functional
[13] = tested on: Pseudomonas aeruginosa; assay: Bactericidal activity against Pseudomonas aeruginosa MTCC 2453 assessed as bacterial killing incubated for 24 hrs; type: functional; conditions: MTCC 2453, 24 h; summary of the method: as §3
[14] = tested on: Raoultella planticola; assay: Antibacterial activity against Klebsiella planticola MTCC 530 assessed as inhibition of bacterial growth incubated for 24 hrs by agar well diffusion method; type: functional; conditions: MTCC 530, 24 h; summary of the method: as §1
[15] = tested on: Candida albicans; assay: Fungicidal activity against Candida albicans MTCC 227 assessed as fungal killing incubated for 24 hrs; type: functional; conditions: MTCC 227, 24 h; summary of the method: as §2
[16] = tested on: Staphylococcus aureus; assay: Bactericidal activity against Staphylococcus aureus MLS-16 MTCC 2940 assessed as bacterial killing incubated for 24 hrs; type: functional; conditions: MLS-16 MTCC 2940, 24 h; summary of the method: as §3
[17] = tested on: Candida albicans; assay: Induction of ROS generation in Candida albicans MTCC 3017 assessed as accumulation of intracellular ROS level by measuring fluorescence intensity at 25 ug/ml after 24 hrs by DCFH-DA probe based fluorimetric assay; type: functional, organism-based
Summary of the method: (§4)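 C. albicans MTCC 3017 biofilms grown 24 h at 37 °C in 96-well plates, then treated 24 h with compound at 0, 5, 10, 15, 20, 25 µg/mL; untreated cells served as control. Cells then loaded with 10 µM DCFH-DA for 24 h in the dark, and fluorescence read at 485 nm excitation and 535 nm emission. Triplicates.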

[18] = tested on: Candida albicans; assay: Induction of ROS generation in Candida albicans MTCC 3017 assessed as accumulation of intracellular ROS level by measuring fluorescence intensity at 5 ug/ml after 24 hrs by DCFH-DA probe based fluorimetric assay; type: functional, organism-based; summary of the method: as §4
[19] = tested on: Candida albicans; assay: Induction of ROS generation in Candida albicans MTCC 3017 assessed as accumulation of intracellular ROS level by measuring fluorescence intensity after 24 hrs by DCFH-DA probe based fluorimetric assay; type: functional, organism-based; summary of the method: as §4
[20] = molecular target: Lanosterol 14-alpha demethylase (Candida albicans (strain SC5314 / ATCC MYA-2876) (Yeast), UniProt P10613); assay: Inhibition of CYP51 in Candida albicans MTCC 3017 assessed as reduction in ergosterol level incubated for 20 hrs by UV-visible spectrophotometry analysis
Summary of the method: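 Modified Breivik–Owades sterol method: Mueller Hinton broth with compound at 0, 2, 4, 8, 16 µg/mL, inoculated with single Candida colonies, shaken at 200 rpm for 20 h at 30 °C. Pellets washed and weighed, saponified in 25% alcoholic KOH for 70 min at 90 °C, sterols extracted into n-heptane, diluted 1:5 in ethanol and scanned at 230–310 nm. Triplicates.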

Sequence of Lanosterol 14-alpha demethylase (P10613 whole entry): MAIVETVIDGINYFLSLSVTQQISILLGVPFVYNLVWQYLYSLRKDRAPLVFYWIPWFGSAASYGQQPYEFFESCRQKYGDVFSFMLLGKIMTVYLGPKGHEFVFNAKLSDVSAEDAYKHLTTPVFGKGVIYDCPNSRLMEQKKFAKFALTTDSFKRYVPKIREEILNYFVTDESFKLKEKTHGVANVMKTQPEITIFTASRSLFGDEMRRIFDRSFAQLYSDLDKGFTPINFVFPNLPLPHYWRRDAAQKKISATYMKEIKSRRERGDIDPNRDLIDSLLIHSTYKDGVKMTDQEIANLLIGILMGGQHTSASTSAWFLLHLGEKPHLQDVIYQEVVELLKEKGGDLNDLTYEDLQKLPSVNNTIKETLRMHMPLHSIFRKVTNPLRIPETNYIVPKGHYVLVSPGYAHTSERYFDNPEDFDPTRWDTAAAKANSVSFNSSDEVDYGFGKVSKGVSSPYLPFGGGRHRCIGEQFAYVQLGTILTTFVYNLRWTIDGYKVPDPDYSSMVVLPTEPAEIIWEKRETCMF

Row | MIC [1] [µg/mL] | MIC [2] [µg/mL] | MIC [6] [µg/mL] | inhibition (INH) [20] | Compound | Ratio [3] | MFC [4] [µg/mL] | MBC [5] [µg/mL] | MFC [7] [µg/mL] | MBC [8] [µg/mL] | MFC [9] [µg/mL] | Ratio [10] | Ratio [11] | Ratio [12] | MBC [13] [µg/mL] | MIC [14] [µg/mL] | MFC [15] [µg/mL] | MBC [16] [µg/mL] | Activity [17] | Activity [18] | Activity [19]
1 | 7.8 (≈ 24.5 µM) | 3.9 (≈ 12.3 µM) | 7.8 (≈ 24.5 µM) | – | O=C(N/N=C/c1ccc(O)cc1)c1n[nH]c2c1Cc1ccccc1-2 | 2 | 15.6 (≈ 49 µM) | 15.6 (≈ 49 µM) | 31.2 (≈ 98 µM) | 15.6 (≈ 49 µM) | 31.2 (≈ 98 µM) | 2 | 2 | 2 | 15.6 (≈ 49 µM) | 7.8 (≈ 24.5 µM) | 15.6 (≈ 49 µM) | 7.8 (≈ 24.5 µM) | – | – | –
2 | 7.8 (≈ 23.2 µM) | 3.9 (≈ 11.6 µM) | 7.8 (≈ 23.2 µM) | – | O=C(N/N=C/c1ccc(O)cc1)c1n[nH]c2c1Cc1cc(F)ccc1-2 | 2 | 31.2 (≈ 92.8 µM) | 15.6 (≈ 46.4 µM) | 31.2 (≈ 92.8 µM) | 15.6 (≈ 46.4 µM) | 31.2 (≈ 92.8 µM) | 2 | 2 | 2 | 15.6 (≈ 46.4 µM) | 7.8 (≈ 23.2 µM) | 15.6 (≈ 46.4 µM) | 7.8 (≈ 23.2 µM) | – | – | –

Continued, molecule first:

Row | Compound | MIC [1] [µg/mL] | MIC [2] [µg/mL] | MIC [6] [µg/mL] | inhibition (INH) [20] | Ratio [3] | MFC [4] [µg/mL] | MBC [5] [µg/mL] | MFC [7] [µg/mL] | MBC [8] [µg/mL] | MFC [9] [µg/mL] | Ratio [10] | Ratio [11] | Ratio [12] | MBC [13] [µg/mL] | MIC [14] [µg/mL] | MFC [15] [µg/mL] | MBC [16] [µg/mL] | Activity [17] | Activity [18] | Activity [19]
3 | COc1cc(/C=N/NC(=O)c2n[nH]c3c2Cc2ccccc2-3)ccc1O | 7.8 (≈ 22.4 µM) | 7.8 (≈ 22.4 µM) | 7.8 (≈ 22.4 µM) | – | 2 | 31.2 (≈ 89.6 µM) | 15.6 (≈ 44.8 µM) | 31.2 (≈ 89.6 µM) | 7.8 (≈ 22.4 µM) | 31.2 (≈ 89.6 µM) | 2 | 2 | 2 | 15.6 (≈ 44.8 µM) | 3.9 (≈ 11.2 µM) | 15.6 (≈ 44.8 µM) | 15.6 (≈ 44.8 µM) | – | – | –
4 | COc1ccc2c(c1)Cc1c(C(=O)N/N=C/c3ccc(O)c(OC)c3)n[nH]c1-2 | 7.8 (≈ 20.6 µM) | 3.9 (≈ 10.3 µM) | 3.9 (≈ 10.3 µM) | Dose-dependent effect | 2 | 15.6 (≈ 41.2 µM) | 7.8 (≈ 20.6 µM) | 15.6 (≈ 41.2 µM) | 7.8 (≈ 20.6 µM) | 15.6 (≈ 41.2 µM) | 2 | 2 | 2 | 15.6 (≈ 41.2 µM) | 3.9 (≈ 10.3 µM) | 7.8 (≈ 20.6 µM) | 7.8 (≈ 20.6 µM) | Active | Active | Dose-dependent effect
5 | COc1ccc2c(c1)Cc1c(C(=O)N/N=C/c3c(F)cc(F)cc3F)n[nH]c1-2 | 7.8 (≈ 20.2 µM) | 3.9 (≈ 10.1 µM) | 3.9 (≈ 10.1 µM) | Dose-dependent effect | 2 | 15.6 (≈ 40.4 µM) | 15.6 (≈ 40.4 µM) | 31.2 (≈ 80.8 µM) | 15.6 (≈ 40.4 µM) | 31.2 (≈ 80.8 µM) | 2 | 2 | 2 | 15.6 (≈ 40.4 µM) | 7.8 (≈ 20.2 µM) | 15.6 (≈ 40.4 µM) | 7.8 (≈ 20.2 µM) | Active | Active | Dose-dependent effect
